eIF2B yeast act: eIF2B (yeast) activity modulation; S. cerevisiae eIF2B-epsilon R284H, GCN4-lacZ luminescence; inhibition, % at 25 µM (by protocol); hit rate 0.91% among 27,000;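 active means mutant luminescence inhibited past about 50% while wild type luminescence and mutant growth stay under set limits, limit read from the data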
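Material: yeast eIF2B-epsilon R284H mutant carrying GCN4–beta-galactosidase fusion. Medium: YPD yeast growth medium. Incubation: 16 h growth with compound at 30 °C, 90 min Beta-Glo step. Signal: Beta-Glo luminescence plus absorbance at 595 nm. Evaluation: % inhibition of reporter signal and growth versus controls. Doses: 25 µM single dose.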
Yeast tox: Compounds toxic to wild-type S. cerevisiae growth | A595 turbidity, 16 h | growth inhibition, % at 25 µM (by protocol) | hit rate 0.3% among 30,000 | AID 685;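 active means mutant and wild-type yeast strains alike exhibit over 30% growth inhibition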;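 further: 0% = untreated cell controls and 100% = YPD media blanks without cells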
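Test system: Wild-type and eIF2Bepsilon-R284H mutant S. cerevisiae, screened separately | Dosing: Single 25 µM compound dose in 0.2% DMSO | Schedule: 16 h compound exposure during growth at 30 °C | Detection: A595 turbidity | Evaluation: Growth inhibition (%) versus cell controls and blanks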
Active calls of the source: *; / = no result given. An excerpt weighted towards active compounds, which were near 1% of everything screened.

SMILES	eIF2B yeast act	Yeast tox
Cc1ccc(C(=O)N2CCC(C(=O)NCc3cccnc3)CC2)cc1	/	-4
Cc1cc(N2CCOCC2)n2ncc(-c3ccccc3)c2n1	-1	3
COc1ccc2c(c1)c1ncn(Cc3ccco3)c(=O)c1n2C	10	/
Cc1cc(N2CCC(C)CC2)n2nc(C)c(-c3ccccc3)c2n1	12	10
CCOC(=O)c1cc(S(=O)(=O)N2CCN(C(=O)OCC)CC2)cn1C	67*	-1
O=C(NC(Cc1ccccc1)C(=O)OCC(=O)N1CCc2ccccc21)c1ccco1 (stereo not given)	52*	-19
COc1ccc(C)cc1NC(=O)CCCN1C(=O)CCC1=O	/	9
CCOCCn1c(=O)c2c(nc3n2CCN3c2ccccc2)n(C)c1=O	16	1
O=C(Nc1ccc2c(c1)CCC2)C1CCCO1 (stereo not given)	21	5
Cn1c(=O)cc(SCC(=O)NCC2CCCO2)c2ccccc21 (stereo not given)	-13	13
Cc1ccc(SCc2cc(=O)[nH]c(N3CCN(Cc4ccc5c(c4)OCO5)CC3)n2)cc1	60*	-17
O=C(OCn1nnc2ccccc2c1=O)c1ccc2ncsc2c1	22	/
O=C(CNC1CCCCC1)N1CCc2ccccc2C1	/	3
CCOC(=O)Cc1csc(NC(=O)CCc2ccc(S(=O)(=O)N3CCOCC3)cc2)n1	57*	4
CC1(C)CNC(=O)c2sc(NC(=O)CN3CCOCC3)nc2C1	27	-14
Cc1oc2c(CN3CCOCC3)c(O)ccc2c(=O)c1-c1ccccc1	-15	6
Cc1ccc(Nc2cc(C)nn2-c2nc(C)cc(=O)[nH]2)cc1	98	78*
C=CCN(CC=C)Cc1c(C)[nH]c2ccc(C(=O)OCC)cc2c1=O	4	7
COc1ccc(Br)cc1S(=O)(=O)N1CCCC1	31	1
COc1cccc(-n2ccnc2SCC(=O)Nc2ccccc2)c1	23	-21
O=C(O)c1ccc(CN2C(=O)CSC2=S)cc1	10	4
O=C(Cc1ccc(F)cc1)NCCc1ccc(F)cc1	15	-5
CCOC(=O)N1CCN(C(=O)c2nn(-c3cc(OC)cc(OC)c3)c(=O)c3ccccc23)CC1	57*	-26
CCN(CC)S(=O)(=O)c1ccc(N(C)Cc2cccnc2)nc1	-44	15
C=CCNc1nnc(SC2CC(=O)N(c3ccc(OCCC)cc3)C2=O)s1 (stereo not given)	2	60*
SMILES	eIF2B yeast act	Yeast tox
Cc1ccc(N2CC(C(=O)Nc3ccccc3C(=O)NC3CCCCC3)CC2=O)cc1C (stereo not given)	54*	10
COC(=O)c1ccc(C2C(C(=O)OC(C)C)=C(C)N=C3SCCC(=O)N32)cc1 (stereo not given)	14	17
CCS(=O)(=O)N1CCC(C(=O)Nc2cccc(C(C)=O)c2)CC1	-5	18
COc1ccccc1CNC(=O)CN(c1ccc(C)cc1)S(=O)(=O)c1c(C)nn(C)c1C	51*	7
O=C(CC12CC3CC(C1)CC(CC(=O)NC1=NCCS1)(C3)C2)NC1=NCCS1	14	1
CC1(C)NC(=O)N(CCOCCOc2cccc(Oc3ccccc3)c2)C1=O	13	2
O=C(CSc1nnnn1C1CCCCC1)Nc1ccc2c(c1)OCO2	17	15
O=C(Nc1ccccn1)c1cc2ccccc2o1	57*	/
O=C(Nc1ccccc1)C1CC=CCC1C(=O)OCC1CCCO1 (stereo not given)	22	33*
CC(=O)c1ccc(N2CCN(C(=O)C3CCN(S(=O)(=O)Cc4ccccc4)CC3)CC2)cc1	6	-1
CCOc1ccc(-c2[nH]ncc2Oc2ccccc2OC)c(O)c1	8	32
CCC(=O)Nc1ccc(NC(=O)c2cc3ccccc3o2)cc1	19	18
COc1ccc(OCC(=O)NCc2cccnc2)cc1	12	/
Cc1ccc(S(=O)(=O)Cn2nnnc2C(c2ccccc2)N2CCN(c3ncccn3)CC2)cc1 (stereo not given)	27	-7
CCOC(=O)Cn1c(=O)c2c(nc3n2CCN3c2ccc(C)cc2)n(C)c1=O	-22	10
NC(=O)CSC1=Nc2ccccc2C2=NC(CC(=O)NCc3cccs3)C(=O)N12 (stereo not given)	52*	10
COc1ccc(S(=O)(=O)N2CCCCC2C(=O)O)cc1OC (stereo not given)	50*	-4
CCc1nnc2sc(-c3ccc(NC(=O)CSc4ccc(Cl)cc4)cc3)nn12	-9	-51
COc1cccc(NC(=O)c2ccccc2-c2nc(-c3cccc(C)c3)no2)c1	14	2
O=C(O)CCC(=O)N1CCN(c2cccc(Cl)c2)CC1	35	-2
CC(C)CC(=O)NC1(C(F)(F)F)C(=O)N(Cc2ccccc2)C2=C1C(=O)CC(C)(C)C2 (stereo not given)	/	29
COc1ccc(NC(=O)CSc2nnc(Cc3cccn3C)n2-c2ccc(C)cc2)cc1OC	12	-1
O=S(=O)(/N=C(\Sc1ccc(Cl)cc1)c1ccccc1)c1ccccc1	/	16
CCOC(=O)c1c(NC(=O)c2c(Br)cnn2CC)sc(C)c1C	26	-17
CCCCN(C(=O)Cn1nnc2ccccc21)C(C(=O)NCCOC)c1ccccc1 (stereo not given)	57*	7
SMILES	eIF2B yeast act	Yeast tox
CCOCCCNC(=O)C1CCN(c2cc(C)nc3c(-c4ccc(OC)c(OC)c4)c(C)nn23)CC1	63*	-12
COc1ccccc1-c1nnc2sc(COc3ccc(Cl)cc3)nn12	63*	2
CCn1c(SCc2cccc(C)c2)nnc1-c1ccc(C)cc1	16	4
COc1ccc2c(c1)CCc1c(C(=O)NCc3cccnc3)noc1-2	60*	-10
N/C(=N\OC(=O)c1ccccc1Cl)c1cccnc1	31	6
COc1ccc(NC(=O)NCCCN2CCCCC2C)cc1 (stereo not given)	-9	4
COc1ccc(NC(=O)CCNC(=O)Cn2cnc3ccccc3c2=O)c(OC)c1	-11	-4
Cc1ccc(S(=O)(=O)Nn2c(C)ccc2C)cc1	-16	/
Cc1ccc(-c2cn(S(=O)(=O)c3cccc4nsnc34)nc2N)cc1	58*	-1
Clc1ccc2nc(N3CCCCC3)[nH]c2c1	37	14
Nn1c(COc2cccc(Br)c2)nnc1SCC(=O)N1CCc2ccccc2C1	50*	1
O=C(Nc1cc(Cl)ccc1O)C1CCCO1 (stereo not given)	17	/
COc1ccc(N2CCN(c3nc4c(c(=O)n(C)c(=O)n4C)n3CCCc3ccccc3)CC2)cc1	26	14
COc1ccccc1CC(=O)N1CCCC1	/	-7
C=CCc1cccc(CNc2nc3ccccc3n2C(C)C)c1O	63*	15
O=C(c1cccs1)N1CCC(c2ccccc2)C1 (stereo not given)	71*	18
CC(=O)SC(C)CC(=O)Nc1ccccc1 (stereo not given)	13	8
O=C(NCC(=O)N(Cc1ccco1)C(C(=O)NC1CCCC1)c1ccncc1)c1cccs1 (stereo not given)	-15	/
NC1=NC(c2cn(-c3ccccc3)nc2-c2cccs2)n2c(nc3ccccc32)N1 (stereo not given)	33	19
O=C(Nc1ccc(Cl)c(Cl)c1)C1=Cc2ccccc2OC1	18	43
COc1ccc(OCC(O)CN2CCCCCC2)cc1 (stereo not given)	13	-34
O=C(CCl)Nc1cc(-c2ccccc2)nn1-c1ccccc1	/	59*
O=C(O)CN1CCCC1=Nc1ccccc1	/	8
C=CCc1c(C)nc(SC(C)C)[nH]c1=O	52*	-13
Cc1ccc(S(=O)(=O)N2CCOCC2)cc1C(=O)Nc1ccccn1	28	/

Assay outcomes (PubChem)
